Compound activity: PubChem, Sanford-Burnham Center for Chemical Genomics
MT1-MMP act inh = blocks activation of human MT1-MMP. AID 651647. HT1080 RFP-PRO-GFP cells, GFP/RFP ratio fluorescence, overnight; percent of plate control window, DMSO zero. GFP/RFP ratio change, % at 20 µM. 360,000 tested, 0.061% active;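 active = GFP/RFP ratio change of at least 30% with cell ATP level not reduced by more than half and red fluorescence within 50% of control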
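Assay system: RFP-PRO-GFP reporter HT1080 cells; read-out basis: GFP/RFP fluorescence ratio; benchmarks: DMSO wells and RFP-L50D-GFP cells; doses: 20 µM single dose, 1% DMSO; schedule: overnight cell settling, then overnight compound exposure, 37 °C, 5% CO2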
DNMT1 inh = DNMT1 (human) enzyme inhibition; 360,000 tested, 0.83% active; inhibition (reported as % activation of signal), % at 10 µM; DNMT1 molecular beacon, Hinp1I cleavage, fluorescence; P26358; AID 588458; in the data active = inhibition above about 50%
SKN-1 block = blocks SKN-1 activity in C. elegans; inhibition, % at 21.8 µM; 360,000 tested, 0.49% active; C. elegans VP596 Pgst-4::GFP/RFP ratio, acrylamide-induced, 24 h;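 active = interference check ratio from 0.5 to 1.5 plus GFP to RFP signal ratio inhibition reaching or exceeding a fixed threshold, cut at about 30% in these data, passing the limit was not always enough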
CSN deneddyl inh = inhibitors of human CSN-mediated cullin deneddylation; AID 651999; Purified CSN, SCF-Nedd8-OG deneddylation, fluorescence polarization; inhibition, % at 12.5 µM; Q92905; 360,000 tested, 0.38% active;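 active = pattern-corrected inhibition above about 35%, with an unprinted fluorescence ratio check between 0.5 and 1.5, limit read from the data, passing the limit was not always enough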;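 also: 0% = enzyme with substrate and 100% = substrate without enzyme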
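Schedule: reaction 90 min, room temperature / Assay system: HEK293T-derived human Csn5 enzyme / Input: Csn5 at 0.24 nM final / Measure: inhibition of Csn5 cleavage, % / Control set: substrate-only high control, full reaction low control / Technique: fluorescence polarization of the substrate / Buffer or medium: Tris/NaCl/DTT buffer, pH 7.5 / Reagent: SCFSkp2-Nedd8OG substrate at 10 nM final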
Rpn11 block = inhibitors of human proteasome Rpn11; human 26S proteasome, Ub4-pepOG fluorescence polarization; 20S core pre-blocked with epoxomicin; inhibition, % at 20 µM; 360,000 tested, 0.59% active; AID 588493;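 active = inhibition at 20 µM, scaled to each plate's controls, above about 33%, limit read from the data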
Target sequence (O00487 whole entry, looked up): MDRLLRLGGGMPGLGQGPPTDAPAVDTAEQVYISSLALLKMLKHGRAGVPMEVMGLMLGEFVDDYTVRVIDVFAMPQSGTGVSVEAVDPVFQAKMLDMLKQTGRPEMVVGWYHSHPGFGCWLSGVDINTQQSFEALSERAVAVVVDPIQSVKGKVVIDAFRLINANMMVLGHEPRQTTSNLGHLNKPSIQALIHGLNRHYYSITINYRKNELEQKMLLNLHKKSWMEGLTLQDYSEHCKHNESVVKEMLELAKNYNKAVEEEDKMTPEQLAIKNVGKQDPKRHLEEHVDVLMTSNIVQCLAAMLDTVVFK
SUMO1-SIM PPI = modulators of human SUMO1-mediated protein-protein interactions; SUMO1 binding to a labelled peptide, TR-FRET, 1 h; 360,000 tested, 0.33% active; inhibition, % at 20 µM; P63165; AID 602429; in the data active = inhibition above about 37%
Target sequence (P63165 whole entry, looked up): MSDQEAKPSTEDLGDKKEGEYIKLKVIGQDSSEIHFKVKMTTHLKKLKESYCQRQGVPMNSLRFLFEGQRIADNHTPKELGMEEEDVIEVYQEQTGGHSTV
* = called active by the depositor; / = no result shown; + = active, no number. In the library only some 2.3% were active in any assay of this set; here they are far more common.

SMILES	MT1-MMP act inh	DNMT1 inh	SKN-1 block	CSN deneddyl inh	Rpn11 block	SUMO1-SIM PPI
CC(C)Sc1nc(N)nc(-c2cccs2)c1C#N	-6	-6	40*	3	5	5
O/C=c1\ccc2cccc3nc(C(F)(F)F)nc1c23	-121	50*	32	2	5	-13
Cc1ccc(-n2c(=O)[nH]c3c(C(N)=O)nc(C(C)C)nc32)cc1	-4	0	0	3	-3	-1
Cc1[nH]c2ccccc2c1C(=O)COC(=O)C1CC(=O)N(Cc2ccco2)C1 (stereo unspecified)	-3	-2	-10	5	-4	4
CN(/N=C/c1ccncc1)c1cnn(-c2ccc(F)c(Cl)c2)c(=O)c1Cl	5	-2	-5	44*	22	8
CN(N=Nc1cccc([N+](=O)[O-])c1)c1ccccc1	1	4	48*	-5	3	-22
COCCNC(=O)C1CCCN(C(=O)Cc2ccc(F)cc2)CC1 (stereo unspecified)	5	-1	-14	-1	-2	4
Cc1cc2ccccc2n1CCNC(=O)c1ccc(S(=O)(=O)N2CCOCC2)cc1	81	7	47*	-5	-2	-5
O=C(O)Cc1ccc(-n2cccc2)cc1	2	96*	-1	22	-6	8
CCC(CC)C(=O)N(C)c1c(C)nc2c(OCc3ccc(C(F)(F)F)cc3)cccn12	-1	-6	-7	2	5	5
CCN(CC(=O)Nc1c(F)cccc1F)C(=O)c1ccc2ccccc2n1	12	-1	-16	4	-7	-1
Oc1ccc(/C=N/NC(=S)Nc2cccnc2)c(O)c1O	-5	3	10	16	2	81*
CC1(C(=O)NS(=O)(=O)c2ccccc2Cl)CCN1C(=O)CC1CC1 (stereo unspecified)	2	3	-9	3	2	1
CSc1nnnn1CCn1nnnc1SC	-6	-6	3	51*	-4	-3
Cc1ccc(/C=C/c2ccc3cccc(O)c3n2)s1	6	-10	35*	8	30	-13
CCCCC(C(=O)NC1CCCC1)N(C(=O)c1snc(C(N)=O)c1N)c1ccc(C)cc1 (stereo unspecified)	-1	1	-1	6	2	-5
C#CCOCCOCCOCCNc1nc(N2CCOCC2)nc(N2CCN(C(=O)CCCCCCCCCCNC(=O)[C@H]([C@@H](C)CC)n3cc(CCCCN=C(N)N)nn3)CC2)n1	-5	9	4	0	2	-40
CC(=O)NC(c1ccc(F)c(F)c1)c1nc(-c2cccc(C(=O)O)c2)cs1 (stereo unspecified)	-1	1	10	2	-1	10
CCCC(=O)N1CCOCC1c1cc(C(=O)NCc2ccccc2)no1 (stereo unspecified)	-2	-3	0	-3	-4	0
CCc1ccc(CNCCNC(=O)c2ccco2)cc1	-3	3	-11	4	16	-17
CCOc1ccc2nc(N=NC3=C(O)CC(C)(C)CC3=O)sc2c1	11	-2	35*	4	2	-40
Cn1nc(C(F)(F)F)c(C(=O)Nc2ccc(Cl)cc2)c1Cl	-4	3	3	-3	0	41*
Fc1ccc(NC(=S)N2CCOCC2)cc1Cl	-1	-5	-1	-2	0	4
CC(C)C#Cc1cnc2c(c1)C(=O)N([C@@H](C)CO)C[C@@H](C)[C@H](CN(C)Cc1cccc(F)c1)O2	0	-3	3	-1	2	3
Cc1cc(-c2csc(Nc3ccccn3)n2)ccc1F	-1	-3	22	-2	4	9
SMILES	MT1-MMP act inh	DNMT1 inh	SKN-1 block	CSN deneddyl inh	Rpn11 block	SUMO1-SIM PPI
Cn1nc(C(=O)NC2CCCCC2)c2ccccc2c1=O	-3	-1	-6	1	-4	-3
CCCCC(=O)N1CCN(c2nc3ccc(OCC)cc3s2)CC1	1	0	7	63*	-6	3
CC(C)OCCCn1c(=S)[nH]c2cc3c(cc2c1=O)OCO3	1	-2	39*	-8	2	-2
O=C(CSc1nnnn1C1CCCC1)Nc1cccc(NC(=O)c2ccco2)c1	7	-5	0	0	-2	1
C[C@@H]1CN([C@H](C)CO)C(=O)CCCn2cc(nn2)CO[C@H]1CN(C)C(=O)Nc1ccnc(N2CCOCC2)c1	0	2	-18	0	-6	108*
CCCCNC(=O)c1nc(C2CCNCC2)oc1-c1cccc(C(F)(F)F)c1	-1	/	2	17	/	11
O=c1oc2cc(O)ccc2cc1-c1nc2c(s1)CCc1ccccc1-2	-118	+	-7	-96	-29	-7
O=C(Cn1c2[n+](c3ccc(C(F)(F)F)cc31)CCCCC2)Nc1ccccc1	-2	6	-7	-5	-9	0
CCOC(=O)C1(C)CCCN(C(=O)c2cc(C#N)cs2)C1 (stereo unspecified)	0	-1	16	3	3	3
NCCCC[C@H]1CN=C(N)N1CCCCC1CCCCC1	-1	0	-6	-6	6	5
CC(C)Cc1ccc(C2=CSC3=NCCN23)cc1	-5	-3	6	3	1	-7
O=C(c1ccc(S(=O)(=O)NCc2ccco2)cc1)N1CCN(c2ccc(F)cc2)CC1	3	-5	33*	4	-10	-2
O=C(N/N=C\c1ccncc1)c1ccc(Br)s1	-5	2	41*	-1	1	-16
COc1ccc(N2CCCC2)c(NC(=O)COc2ccccc2)c1	-3	-1	11	0	2	1
CCOC(=O)c1cc2occc2n1Cc1ccc(F)cc1	-3	5	-4	6	6	-2
CN1CCc2c(sc3c2C(=O)NC(c2ccc(-c4cccc(Cl)c4)o2)N3)C1 (stereo unspecified)	-29	-17	5	44*	/	-5
CCCc1cc(C(=O)Nc2nccs2)cs1	9	-3	33*	-13	-2	1
Cc1cc(C)n2nc(CNS(=O)(=O)c3ccc(C(C)(C)C)cc3)nc2n1	3	-4	5	2	3	-1
O=C(/C=C/c1ccco1)NC(=S)Nc1ccc(C(=O)O)cc1	-2	91*	5	23	-13	26
CCc1ccc(S(=O)(=O)/N=C2\C=C(Nc3ccc(O)cc3)C(=O)c3ccccc32)cc1	-6	15	6	4	2	20
